CSC inhib – cancer stem cell viability inhibitors, primary screen, luminescence; cancer stem cell-like cells viability; inhibition, % at 7.5 µM; 300,000 tested, 1.1% active; AID 2717, 2010; in the data active = inhibition above about 75%; tested in HMLE shEcad cells
NR3A LBD binder – binders of NR3A ligand-binding domain, primary screen, biophysical, differential scanning fluorimetry, uHTS; AID 1259313, 2017; Tm shift relative to glycine control, % at 25 µM; NR3A LBD differential scanning fluorimetry, Tm shift; 0% = protein alone, 100% = glycine-bound protein; 340,000 tested, 2.5% active;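 active = melting temperature shift of at least 10% of the positive control shift, at one fixed dose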
CHOP inhibitor – inhibitors of CHOP promoter induction, primary screen, cell-based, unfolded protein response, luciferase reporter. inhibition, % at 10 µM. CHO-K1 CHOP-promoter luciferase, tunicamycin-induced, 15-18 h. 220,000 tested, 3.8% active;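 active = compounds that reduced the stress-induced luciferase reporter signal by more than about 70% of percent inhibition, limit read from the data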;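 note: 0% = tunicamycin plus vehicle and 100% = wells without tunicamycin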
T cruzi repl – inhibitors of intracellular T. cruzi growth, primary screen, luminescence, NIH3T3 host cells; T. cruzi beta-gal in NIH3T3, 90 h; 300,000 tested, 1.4% active; AID 1885, 2009; inhibition, % (no concentration beside the values);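 active = mean inhibition across valid replicates above about 55%, limit read from the data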;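 note: signal also drops with host cell toxicity which is not excluded here; 0% = plate median of DMSO wells and 100% = zero luminescence signal; higher percent means less beta-gal luminescence so fewer parasites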
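Material: NIH/3T3 host cells with β-galactosidase reporter T. cruzi; Input: 5,000 host fibroblasts per well; Medium: DMEM, 2% fetal bovine serum; Compound: 50 nL DMSO compound solution per well; Schedule: 3 h host attachment, then at least 90 h co-culture; Detection: luminescent β-galactosidase signal after 60 min lysis.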
PREPL inhibitor – PREPL enzyme inhibitors, primary screen, biochemical, fluorescence polarization; 320,000 tested, 0.68% active; recombinant PREPL, fluorescence polarization activity-based probe; inhibition, % at 5.96 µM; Prolyl endopeptidase-like (Homo sapiens), Q4J6C6;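 note: 0% = enzyme with DMSO and 100% = wells lacking enzyme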
Target sequence (Q4J6C6 whole entry, looked up): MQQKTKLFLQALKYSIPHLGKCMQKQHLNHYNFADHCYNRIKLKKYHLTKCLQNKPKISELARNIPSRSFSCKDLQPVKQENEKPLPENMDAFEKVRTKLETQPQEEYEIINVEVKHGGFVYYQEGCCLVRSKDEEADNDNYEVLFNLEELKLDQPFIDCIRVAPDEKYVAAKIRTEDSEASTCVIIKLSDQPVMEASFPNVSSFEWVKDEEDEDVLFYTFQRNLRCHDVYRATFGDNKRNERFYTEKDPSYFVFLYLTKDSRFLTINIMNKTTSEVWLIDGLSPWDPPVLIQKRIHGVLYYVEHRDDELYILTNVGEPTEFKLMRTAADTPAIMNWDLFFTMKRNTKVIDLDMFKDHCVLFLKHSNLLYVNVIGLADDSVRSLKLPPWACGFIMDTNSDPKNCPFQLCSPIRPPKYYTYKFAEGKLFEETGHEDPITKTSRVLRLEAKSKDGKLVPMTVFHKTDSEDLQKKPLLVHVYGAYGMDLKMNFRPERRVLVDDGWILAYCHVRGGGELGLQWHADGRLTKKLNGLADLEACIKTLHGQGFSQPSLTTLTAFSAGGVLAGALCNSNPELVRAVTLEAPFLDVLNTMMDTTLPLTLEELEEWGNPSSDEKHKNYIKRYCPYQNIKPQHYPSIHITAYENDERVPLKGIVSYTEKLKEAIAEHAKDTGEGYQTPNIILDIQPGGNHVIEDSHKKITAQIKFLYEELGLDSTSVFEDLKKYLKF
Beta apoptosis – inhibitors of cytokine-induced beta cell apoptosis, primary screen, luminescence. protection from apoptosis, % (concentration not given with the values). 300,000 tested, 0.8% active. INS-1E cytokine-induced death, ATP luminescence, 48 h; percent of positive-control rescue, neutral wells zero;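 active = Every replicate reaches about 75%, or at least half do and their mean reaches it too, limit read from the data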;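 note: 0% = cytokine-treated negative control wells and 100% = positive control rescue; higher means more ATP so stronger rescue from cytokine killing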
PREPL confirm – human PREPL enzyme inhibitors, confirmation, biochemical, fluorescence polarization; inhibition, % at 5.96 µM; 2,000 tested, 67% active; shares compounds with PREPL inhibitor; recombinant PREPL, fluorescence polarization activity probe;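 note: 0% = protein with DMSO and 100% = wells lacking protein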
An asterisk follows results filed as active; . = no result given. Hits are enriched below; roughly 6.7% of the tested compounds scored in any of these assays. Cut-off read from the data, not from the text of the source, unless noted: active = inhibition above about 43%; inactive = the rest.

SMILES | CSC inhib | NR3A LBD binder | CHOP inhibitor | T cruzi repl | PREPL inhibitor | Beta apoptosis | PREPL confirm
CC(C)CNC(=O)c1c(N)n(Cc2ccco2)c2nc3ccccc3nc12 | 64.7 | -8.6 | 14.2 | 18.5 | 19.7 | -10.3 | .
Cc1ccc(-c2cc(-c3ccc(C)cc3)[n+](-c3ccc(C(=O)O)cc3)c(-c3ccc(C)cc3)c2)cc1 | -7.1 | 0.7 | . | 2.5 | 2.5 | -1.7 | .
CC12C(C(=O)O)C1(c1ccccc1)C2C(=O)O (stereo not given) | . | 1.4 | . | . | . | . | .
O=c1c2ccccc2nc(-c2ccccc2)n1-n1cccc1 | . | 11.0* | -60.2 | 5.7 | 6.7 | 2.0 | .
Cc1[nH]c2ccc(OCc3ccccc3)cc2c1CCN | -4.6 | 1.8 | . | -7.6 | 50.3* | -2.8 | 44.4*
CCCCCCn1c(O)c(C=NC2CCCCC2N)c(=O)[nH]c1=O (stereo not given) | 82.7* | -3.2 | 68.2 | -6.6 | 18.3 | -5.0 | .
CCCC[C@@H](C)C[C@@H](C)C(=O)N(C)[C@@H](CC(C)C)C(=O)N[C@H](C(=O)N(C)[C@H](C(=O)N1C[C@@H](O)C[C@H]1C(=O)N1C(=O)C=C[C@@H]1C)C(C)C)C(C)OC(C)=O (stereo not given in full) | . | 6.0 | . | . | 49.8* | . | 48.4*
O=C(/C=C/c1ccc2c(c1)OCO2)c1c(O)n(CCC2=CCCCC2)c(=O)[nH]c1=O | 84.2* | -2.2 | 90.0* | . | 8.6 | 0.5 | .
O=C1NC(=O)N(Cc2ccc(F)cc2)C(=O)/C1=C/c1cccs1 | 31.9 | -1.8 | 54.6 | -6.4 | -32.5 | 6.8 | .
Cc1ccc(C[n+]2c(-c3ccc(C)cc3)cc(-c3ccc(C)cc3)cc2-c2ccc(C)cc2)cc1 | -4.9 | -41.2 | . | 46.6 | 54.9* | 117.9* | 52.2*
[O-]c1ccccc1-[n+]1c(-c2ccccc2)cc(-c2ccccc2)cc1-c1ccccc1 | 37.9 | -5.2 | . | 38.9 | 44.8* | 95.2* | 54.0*
CCCNC(=O)c1c(N)n(Cc2ccc3c(c2)OCO3)c2nc3ccccc3nc12 | 7.7 | 20.6* | 75.2* | 38.5 | -3.3 | 7.2 | .
COc1ccc2[nH]cc(CCN)c2c1 | 0.9 | -3.7 | -18.0 | . | 13.7 | 3.5 | .
COC1/C=C/C=C(\C)Cc2cc(O)c(Cl)c(c2)N(C)C(=O)CC(OC(=O)C(C)C)C2(C)OC2C(C)C2CC1(O)NC(=O)O2 (stereo not given) | . | 2.4 | . | . | . | . | .
C=C1C(=O)OC2CC(C)C3C=CC(=O)C3(C)C(O)C12 (stereo not given) | . | -1.6 | . | . | . | . | .
COC(=O)C1=C(c2ccc(-c3ccccc3)c(F)c2)C[C@@H]2CC[C@H]1N2C(=O)NCC1CC1 | 21.0 | 0.5 | . | . | 14.1 | 50.9 | .

Screening results (PubChem)
